Legend:
Plasma kallikrein = Plasma kallikrein (Homo sapiens, UniProt P03952); assay: Inhibition of human plasma kallikerin using H-D-Phe-Pro-Arg-pNA (S-2302) peptide as substrate assessed as reduction of enzyme hydrolytic activity
Outline: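 Plasma kallikrein activity on synthetic peptide substrate S-2302 at 0.2 mM, with and without inhibitor. Hydrolysis followed as absorbance at 405 nm. IC50 is the inhibitor concentration giving a 50% drop in absorbance compared with the uninhibited control under the same conditions.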

[1] = target: Urokinase-type plasminogen activator (Homo sapiens, UniProt P00749); assay: Inhibition of human plasma urokinase using Glu-Gly-Arg-pNA (S-2444) peptide as substrate assessed as reduction of enzyme hydrolytic activity
Outline: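 Urokinase hydrolysis of S-2444 at 0.1 mM, monitored by absorbance at 405 nm. IC50 defined as the inhibitor concentration that lowers absorbance by 50% compared with enzyme run under the same conditions without inhibitor.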

Plasminogen = Plasminogen (Homo sapiens, UniProt P00747); assay: Inhibition of human plasmin using H-D-Val-Leu-LyspNA (S-2251) peptide as substrate assessed as reduction of enzyme hydrolytic activity
Outline: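 Plasmin activity was measured with 0.3 mM S-2251 as substrate and read as absorbance at 405 nm. IC50 is the inhibitor concentration cutting absorbance by 50% compared with the inhibitor-free control under the same conditions.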

Sequence of Plasminogen (P00747 97-580 limits assumed): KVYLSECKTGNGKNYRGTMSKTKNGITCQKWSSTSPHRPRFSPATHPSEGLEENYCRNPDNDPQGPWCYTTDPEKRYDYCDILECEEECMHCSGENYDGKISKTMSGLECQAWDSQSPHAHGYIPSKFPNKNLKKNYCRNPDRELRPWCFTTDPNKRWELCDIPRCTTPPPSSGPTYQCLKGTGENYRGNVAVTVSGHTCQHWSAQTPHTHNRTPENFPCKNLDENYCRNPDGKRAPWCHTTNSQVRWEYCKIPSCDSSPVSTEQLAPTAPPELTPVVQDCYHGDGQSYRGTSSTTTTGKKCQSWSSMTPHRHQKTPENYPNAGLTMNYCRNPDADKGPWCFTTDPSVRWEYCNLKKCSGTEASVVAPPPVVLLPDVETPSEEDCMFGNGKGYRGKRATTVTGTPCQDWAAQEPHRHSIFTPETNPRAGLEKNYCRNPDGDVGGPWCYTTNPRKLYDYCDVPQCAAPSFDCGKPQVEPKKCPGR
Sequence of Plasminogen (P00747 581-810 limits assumed): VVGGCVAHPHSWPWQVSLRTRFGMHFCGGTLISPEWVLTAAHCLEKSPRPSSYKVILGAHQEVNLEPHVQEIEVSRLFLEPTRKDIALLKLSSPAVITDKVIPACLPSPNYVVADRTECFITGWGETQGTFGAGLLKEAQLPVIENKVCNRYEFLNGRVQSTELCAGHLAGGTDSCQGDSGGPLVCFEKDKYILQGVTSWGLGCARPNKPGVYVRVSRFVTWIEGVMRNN
Sequence of Plasma kallikrein (P03952 20-390 limits assumed): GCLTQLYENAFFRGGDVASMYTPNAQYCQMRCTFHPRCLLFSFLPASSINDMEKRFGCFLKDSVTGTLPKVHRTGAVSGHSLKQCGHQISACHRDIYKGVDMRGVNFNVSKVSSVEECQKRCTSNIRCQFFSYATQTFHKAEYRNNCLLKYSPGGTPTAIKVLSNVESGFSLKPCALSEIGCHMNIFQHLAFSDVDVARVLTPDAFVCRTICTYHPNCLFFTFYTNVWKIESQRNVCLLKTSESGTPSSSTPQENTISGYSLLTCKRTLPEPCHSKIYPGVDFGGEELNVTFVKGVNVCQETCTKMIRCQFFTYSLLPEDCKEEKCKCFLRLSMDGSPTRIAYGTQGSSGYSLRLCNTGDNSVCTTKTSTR
Sequence of Plasma kallikrein (P03952 391-638 limits assumed): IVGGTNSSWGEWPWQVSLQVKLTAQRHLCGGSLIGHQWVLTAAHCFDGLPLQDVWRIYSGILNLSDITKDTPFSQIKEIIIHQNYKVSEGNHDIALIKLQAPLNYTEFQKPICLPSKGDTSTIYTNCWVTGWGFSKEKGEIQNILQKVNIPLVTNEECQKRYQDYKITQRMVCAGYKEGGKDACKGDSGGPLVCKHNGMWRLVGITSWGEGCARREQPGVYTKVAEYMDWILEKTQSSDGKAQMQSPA

| SMILES | IC50 (Plasma kallikrein) | IC50 [1] | IC50 (Plasminogen) |
| --- | --- | --- | --- |
| Cn1c(CN2C(=O)CN(c3ccc(OCc4ccncc4)c(C(N)=O)c3)C2=O)cc2cnc(C(=O)N[C@H](C#N)CCCCN)nc21 | > 1000 µM | > 1000 µM | 170 µM |
| Cn1c(CN2CC(=O)N(c3ccc(Oc4ccccc4)cc3)CC2=O)cc2cnc(C(=O)N[C@H](C#N)CCCCN)nc21 | > 1000 µM | > 1000 µM | 960 µM |
| Cn1c(CN2C(=O)CN(c3ccc(F)cc3)C2=O)cc2cnc(C(=O)N[C@H](C#N)CCCCN)nc21 | 740 µM | > 1000 µM | 130 µM |
| Cn1c(CN2C(=O)CN(c3ccc(S(N)(=O)=O)cc3)C2=O)cc2cnc(C(=O)N[C@H](C#N)CCCCN)nc21 | > 1000 µM | > 400 µM | 260 µM |
| Cn1c(CN2C(=O)CN(c3cccc(S(N)(=O)=O)c3)C2=O)cc2cnc(C(=O)N[C@H](C#N)CCCCN)nc21 | > 1000 µM | > 1000 µM | 220 µM |
| Cn1c(CN2C(=O)CN(c3cccc(C(N)=O)c3)C2=O)cc2cnc(C(=O)N[C@H](C#N)CCCCN)nc21 | > 1000 µM | > 1000 µM | 100 µM |
| Cn1c(CN2C(=O)CN(c3ccc(OCC(N)=O)cc3)C2=O)cc2cnc(C(=O)N[C@H](C#N)CCCCN)nc21 | > 1000 µM | > 1000 µM | 400 µM |
| COc1ccc(Oc2ccc(N3CC(=O)N(Cc4cc5cnc(C(=O)N[C@H](C#N)CCCCN)nc5n4C)C3=O)cc2)cc1 | > 1000 µM | > 400 µM | 64 µM |
| Cn1c(CN2C(=O)CN(c3ccc(Oc4ccccc4C(N)=O)cc3)C2=O)cc2cnc(C(=O)N[C@H](C#N)CCCCN)nc21 | > 1000 µM | > 1000 µM | 99 µM |

Further lines, results first:

| IC50 (Plasma kallikrein) | IC50 [1] | IC50 (Plasminogen) | SMILES |
| --- | --- | --- | --- |
| > 1000 µM | > 1000 µM | > 1000 µM | CN1CC(=O)N(Cc2cc3cnc(C(=O)N[C@H](C#N)CCCCN)nc3n2C)C1=O |
| > 1000 µM | > 1000 µM | 180 µM | COc1ccc(N2CC(=O)N(Cc3cc4cnc(C(=O)N[C@H](C#N)CCCCN)nc4n3C)C2=O)cc1 |
| > 1000 µM | > 1000 µM | 330 µM | CCCc1ccc(N2CC(=O)N(Cc3cc4cnc(C(=O)N[C@H](C#N)CCCCN)nc4n3C)C2=O)cc1 |
| > 1000 µM | > 1000 µM | 160 µM | Cn1c(CN2C(=O)CN(c3ccc(C(N)=O)cc3)C2=O)cc2cnc(C(=O)N[C@H](C#N)CCCCN)nc21 |
| > 1000 µM | > 1000 µM | 210 µM | Cn1c(CN2C(=O)CN(c3ccc(C#N)cc3)C2=O)cc2cnc(C(=O)N[C@H](C#N)CCCCN)nc21 |
| > 1000 µM | > 1000 µM | 220 µM | Cn1c(CN2C(=O)CN(c3cccc(C#N)c3)C2=O)cc2cnc(C(=O)N[C@H](C#N)CCCCN)nc21 |
| > 1000 µM | > 1000 µM | 250 µM | CC(=O)COc1ccc(N2CC(=O)N(Cc3cc4cnc(C(=O)N[C@H](C#N)CCCCN)nc4n3C)C2=O)cc1 |
| > 1000 µM | > 1000 µM | 130 µM | Cn1c(CN2C(=O)CN(c3ccc(OCC#N)cc3)C2=O)cc2cnc(C(=O)N[C@H](C#N)CCCCN)nc21 |
| > 1000 µM | > 400 µM | 51 µM | Cn1c(CN2C(=O)CN(c3ccc(Oc4ccccc4)cc3)C2=O)cc2cnc(C(=O)N[C@H](C#N)CCCCN)nc21 |
| > 1000 µM | > 1000 µM | 87 µM | Cn1c(CN2C(=O)CN(c3ccc(OCc4ccncc4)cc3)C2=O)cc2cnc(C(=O)N[C@H](C#N)CCCCN)nc21 |
| > 1000 µM | > 400 µM | > 250 µM | Cn1c(CN2C(=O)CN(c3ccc(Oc4ccc5ncccc5c4)cc3)C2=O)cc2cnc(C(=O)N[C@H](C#N)CCCCN)nc21 |
| > 1000 µM | > 1000 µM | 510 µM | Cn1c(CN2C(=O)CN(c3ccc(Oc4ccccc4)c(C(N)=O)c3)C2=O)cc2cnc(C(=O)N[C@H](C#N)CCCCN)nc21 |

Reference: ChEMBL document CHEMBL3232735, “Pyrrolopyrimidine-inhibitors with hydantoin moiety as spacer can explore P4/S4 interaction on plasmin” (Bioorg Med Chem, 2014)
